These results are taken from ChEMBL document CHEMBL1268815, “Modulating the development of E. coli biofilms with 2-aminoimidazoles” (Bioorg Med Chem Lett, 2010).

Where only a bound is given, the exact number is not on record here.

The subject of the first data set is Escherichia coli K-12. Kind of data set: Effect on Escherichia coli K-12 ER2738 biofilm formation by crystal violet reporter assay relative to control. It counts as functional, organism-based.
Details: not given; call rule not given here
A digest of the protocol:
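E. coli biofilm development was measured under static conditions by crystal violet reporter assay. Cultures were grown with or without compound for 24 h, then planktonic cells and medium were removed and wells were water-washed. Biofilm was stained with crystal violet, and the retained dye was ethanol-solubilized and quantified at A540 against untreated control.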
In general terms: A reporter such as luciferase makes a cellular process visible.
`CCCCCCCCCCNC(=O)Cn1cc(CCCc2c[nH]c(N)n2)nn1.Cl` came in with an IC50 of 36.9 µM.
On the same count and under the same terms, then `CCCCCCCCNC(=O)Cn1cc(CCCCCc2c[nH]c(N)n2)nn1.Cl`, with 13 µM.

System in another data set: not listed separately
In words: Toxicity in sheep RBC assessed as induction of hemolysis. The class given is cell-based, Ovis aries. The conditions noted are these: erythrocyte.
For `Cl.Nc1nc(CCCc2cn(CC(=O)NCc3ccccc3)nn2)c[nH]1`, the Activity is above 800 µM.
Same read-out and setting: to `COc1ccc(CCNC(=O)Cn2cc(CCCc3c[nH]c(N)n3)nn2)cc1.Cl` belongs above 800 µM.
On to `CCCCCCCCCCNC(=O)Cn1cc(CCCc2c[nH]c(N)n2)nn1.Cl`, for which the Activity stood at 487 µM.
The same measure, in the same setting: then `CCCCCCCCNC(=O)Cn1cc(CCCCCc2c[nH]c(N)n2)nn1.Cl`, with 675 µM.

A further data set relates to Escherichia coli K-12. In words: Effect on Escherichia coli K-12 ER2738 biofilm formation at 400 uM after 24 hrs by crystal violet reporter assay relative to control. The class given is functional. Conditions: ER2738, 24 h. In a few lines: (§1)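 Initial single-concentration screen for effect on biofilm development. Bacteria were incubated statically with or without compound for 24 h. Medium and planktonic cells were removed and wells were water-washed. Attached biofilm was stained with crystal violet, washed, and the stain was solubilized in ethanol and read at A540. Results were expressed relative to untreated control as means of three experiments.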
For the compound `Nc1nc(CCCc2cn(CC(=O)Nc3ccccc3)nn2)c[nH]1`, the inhibition at 400 µM is -142%.
With `CCCCCCNC(=O)Cn1cc(CCCc2c[nH]c(N)n2)nn1`, the inhibition at 400 µM is -30.3%.
As for `COc1ccc(NC(=O)Cn2cc(CCCc3c[nH]c(N)n3)nn2)cc1`, the inhibition at 400 µM was -169%.
For the compound `Nc1nc(CCCc2cn(CC(=O)NCCc3ccccc3)nn2)c[nH]1`, the inhibition at 400 µM is -41.8%.
Take `CCCCCCCCCCCCCCNC(=O)Cn1cc(CCCc2c[nH]c(N)n2)nn1`: the inhibition at 400 µM came to 57.8%.
For `Nc1nc(CCCc2cn(CC(=O)N3CCCC3)nn2)c[nH]1`, the inhibition at 400 µM is 2.6%.
For the compound `CC(C)NC(=O)Cn1cc(CCCc2c[nH]c(N)n2)nn1`, the inhibition at 400 µM is -127%.
Regarding `CC(C)(C)NC(=O)Cn1cc(CCCc2c[nH]c(N)n2)nn1`, the inhibition at 400 µM is 17.6%.
On to `Nc1nc(CCCCCc2cn(CC(=O)Nc3ccccc3)nn2)c[nH]1`, for which the inhibition at 400 µM was -143%.
Turning to `CCCCCCCCCCNC(=O)Cn1cc(CCCc2c[nH]c(N)n2)nn1.Cl`, the inhibition at 400 µM was 90.8%.
`Nc1nc(CCCc2cn(CC(=O)NC3CCCCC3)nn2)c[nH]1`: the inhibition at 400 µM is -169%.
On to `CCCCCCCCCCNC(=O)Cn1cc(CCCCCc2c[nH]c(N)n2)nn1`, for which the inhibition at 400 µM was 58.9%.
`Nc1nc(CCCCCc2cn(CC(=O)NCCc3ccccc3)nn2)c[nH]1`: the inhibition at 400 µM is -174%.
The same measure, in the same setting: then `Nc1nc(CCCc2cn(CC(=O)NCCCc3ccccc3)nn2)c[nH]1`, with -176%; and `COc1ccc(CNC(=O)Cn2cc(CCCc3c[nH]c(N)n3)nn2)cc1`, with -19.9%; and `Nc1nc(CCCc2cn(CC(=O)NC3CCCC3)nn2)c[nH]1`, with -47.8%.
In the case of `Nc1nc(CCCc2cn(CC(=O)N3CCOCC3)nn2)c[nH]1`, the inhibition at 400 µM was -183%.

A further data set relates to Acinetobacter baumannii. Kind of data set: Effect on Acinetobacter baumannii biofilm formation at 400 uM after 24 hrs by crystal violet reporter assay relative to control. Conditions: read-out: INH. The class given is functional. A digest of the protocol:
as §1
For the compound `Nc1nc(CCCc2cn(CC(=O)Nc3ccccc3)nn2)c[nH]1`, the inhibition at 400 µM was 23%.
Take `Cl.Nc1nc(CCCc2cn(CC(=O)NCc3ccccc3)nn2)c[nH]1`: the inhibition at 400 µM came out at 19.5%.
Consider `COc1ccc(CCNC(=O)Cn2cc(CCCc3c[nH]c(N)n3)nn2)cc1.Cl`, for which the inhibition at 400 µM was 8.5%.
With `CCCCCCNC(=O)Cn1cc(CCCc2c[nH]c(N)n2)nn1`, the inhibition at 400 µM was found to be 31.4%.
Consider `Nc1nc(CCCc2cn(CC(=O)NCCc3ccccc3)nn2)c[nH]1`, for which the inhibition at 400 µM worked out at 20.8%.
Regarding `CCCCCCCCCCCCCCNC(=O)Cn1cc(CCCc2c[nH]c(N)n2)nn1`, the inhibition at 400 µM worked out at 36.4%.
On to `Nc1nc(CCCc2cn(CC(=O)N3CCCC3)nn2)c[nH]1`, for which the inhibition at 400 µM was determined as 6.2%.
Consider `CC(C)NC(=O)Cn1cc(CCCc2c[nH]c(N)n2)nn1`, for which the inhibition at 400 µM was 13.6%.
For `CC(C)(C)NC(=O)Cn1cc(CCCc2c[nH]c(N)n2)nn1`, the inhibition at 400 µM worked out at 21.2%.
With `CCCCCCCCCCNC(=O)Cn1cc(CCCc2c[nH]c(N)n2)nn1.Cl`, the inhibition at 400 µM amounted to 28.3%.
As to `Nc1nc(CCCc2cn(CC(=O)NCCCc3ccccc3)nn2)c[nH]1`, the inhibition at 400 µM was determined as 23.2%.
Take `COc1ccc(CNC(=O)Cn2cc(CCCc3c[nH]c(N)n3)nn2)cc1`: the inhibition at 400 µM amounted to 17.5%.
With `Nc1nc(CCCc2cn(CC(=O)NC3CCCC3)nn2)c[nH]1`, the inhibition at 400 µM was found to be 15.9%.
In the case of `Nc1nc(CCCc2cn(CC(=O)N3CCOCC3)nn2)c[nH]1`, the inhibition at 400 µM was determined as 30.3%.

For another data set, the system named is Escherichia coli K-12. In words: Dispersion of preformed Escherichia coli K-12 ER2738 biofilm by crystal violet reporter assay relative to control.
Details: not given
For `CCCCCCCCNC(=O)Cn1cc(CCCCCc2c[nH]c(N)n2)nn1.Cl`, the EC50 result is reported as “Not Active”.

The data set is the same for the next values; noted with them: Escherichia coli, ER2738; read-out: EC50.
Turning to `CCCCCCCCCCNC(=O)Cn1cc(CCCc2c[nH]c(N)n2)nn1.Cl`, the EC50 was determined as 120 µM.

For orientation: IC50 means the point on the concentration scale where inhibition reaches its midpoint. By EC50 is commonly meant the concentration that produces a half-maximal response.
